Measured values published in ChEMBL document CHEMBL5357042, “Discovery of imidazo[1,2-b]pyridazine-containing TAK1 kinase inhibitors with excellent activities against multiple myeloma” (RSC Med Chem, 2024).
Activity calls are given as the source filed them. No cut-off for these calls is given here.

Tests used:
[1] = target: T1, Mitogen-activated protein kinase kinase kinase 7 (Homo sapiens) (UniProt O43318); test: Inhibition of TAK1 (unknown origin) at 500 nM by ADP-Glo kinase assay
T1 sequence (whole entry): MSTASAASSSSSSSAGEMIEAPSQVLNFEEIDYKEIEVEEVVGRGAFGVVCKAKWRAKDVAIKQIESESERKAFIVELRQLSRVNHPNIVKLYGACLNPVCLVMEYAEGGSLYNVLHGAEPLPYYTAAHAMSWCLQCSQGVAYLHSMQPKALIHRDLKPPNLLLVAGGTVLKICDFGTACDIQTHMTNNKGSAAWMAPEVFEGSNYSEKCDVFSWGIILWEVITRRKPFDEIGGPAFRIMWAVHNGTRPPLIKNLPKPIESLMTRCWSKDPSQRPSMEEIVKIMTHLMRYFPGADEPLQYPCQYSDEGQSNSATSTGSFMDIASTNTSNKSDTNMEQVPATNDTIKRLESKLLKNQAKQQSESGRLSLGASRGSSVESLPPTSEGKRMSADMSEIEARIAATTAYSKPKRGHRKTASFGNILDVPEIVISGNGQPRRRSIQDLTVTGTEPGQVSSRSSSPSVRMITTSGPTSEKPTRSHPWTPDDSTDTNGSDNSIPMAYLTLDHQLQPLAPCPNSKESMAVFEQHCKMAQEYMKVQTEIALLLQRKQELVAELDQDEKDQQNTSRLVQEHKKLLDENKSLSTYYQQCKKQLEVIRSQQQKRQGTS

[2] = test system: NCI-H929; test: Cytotoxicity against human NCI-H929 cells assessed as reduction in cell viability incubated for 72 hrs by CellTiter-Blue assay; assay type: functional
Summary of the method: (§1)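 H929 (RPMI, 10% heat-inactivated FBS) or MPC-11 (DMEM, 10% FBS) cells, under 10 passages, 37 °C, 5% CO₂; 4–5 × 10³ cells/well seeded, 24 h, then compound at various concentrations for 72 h. CellTiter-Blue added for 3 h, fluorescence ex/em 560/590 nm. Normalized to DMSO-treated cells; triplicate, mean and standard deviation.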

[3] = test system: MPC-11; test: Cytotoxicity against mouse MPC-11 cells assessed as reduction in cell viability incubated for 72 hrs by CellTiter-Blue assay; assay type: functional; summary of the method: as §1
[4] = target: T1, Mitogen-activated protein kinase kinase kinase 7 (Homo sapiens); test: Inhibition of TAK1 (unknown origin) at 100 nM by ADP-Glo kinase assay
[5] = test system: MPC-11; test: Cytotoxicity against mouse MPC-11 cells assessed as reduction in cell viability at 0.2 to 1 uM to incubated for 72 hrs by CellTiter-Blue assay; assay type: functional, cell-based; settings: dose 0.2-1 µM; summary of the method: as §1
[6] = target: T1, Mitogen-activated protein kinase kinase kinase 7 (Homo sapiens); test: Inhibition of TAK1 (unknown origin) at 20 nM by ADP-Glo kinase assay
[7] = test system: MPC-11; test: Cytotoxicity against mouse MPC-11 cells assessed as reduction in cell viability at 200 nM incubated for 72 hrs by CellTiter-Blue assay; assay type: functional; summary of the method: as §1
[8] = target: Mitogen-activated protein kinase kinase kinase 7 (Mus musculus) (UniProt Q62073); test: Inhibition of TAK1 in mouse MPC-11 cells assessed as reduction in TAK1 phosphorylation at Ser412 residue at 0.1 to 0.5 uM incubated for 48 hrs by Western blot analysis; assay type: cell-based; settings: dose 0.1-0.5 µM
Summary of the method: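 MPC-11 cells (0.5–1 × 10⁶/well) seeded, treated after 24 h for 48 h; DMSO control. BCA protein quantitation, 10% SDS-PAGE, PVDF; pTAK1, TAK1, β-actin antibodies overnight 4 °C, HRP secondaries 2 h 24 °C, chemiluminescence. Bands quantified relative to actin; duplicates, mean and standard deviation.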

[9] = target: Mitogen-activated protein kinase kinase kinase 7 (Homo sapiens, UniProt O43318); test: Inhibition of human TAK1 using casein as substrate in presence of [gamma-33P]-ATP by radiometric hotspot kinase assay

Sequence of Mitogen-activated protein kinase kinase kinase 7 (Mus musculus) (Q62073 whole entry): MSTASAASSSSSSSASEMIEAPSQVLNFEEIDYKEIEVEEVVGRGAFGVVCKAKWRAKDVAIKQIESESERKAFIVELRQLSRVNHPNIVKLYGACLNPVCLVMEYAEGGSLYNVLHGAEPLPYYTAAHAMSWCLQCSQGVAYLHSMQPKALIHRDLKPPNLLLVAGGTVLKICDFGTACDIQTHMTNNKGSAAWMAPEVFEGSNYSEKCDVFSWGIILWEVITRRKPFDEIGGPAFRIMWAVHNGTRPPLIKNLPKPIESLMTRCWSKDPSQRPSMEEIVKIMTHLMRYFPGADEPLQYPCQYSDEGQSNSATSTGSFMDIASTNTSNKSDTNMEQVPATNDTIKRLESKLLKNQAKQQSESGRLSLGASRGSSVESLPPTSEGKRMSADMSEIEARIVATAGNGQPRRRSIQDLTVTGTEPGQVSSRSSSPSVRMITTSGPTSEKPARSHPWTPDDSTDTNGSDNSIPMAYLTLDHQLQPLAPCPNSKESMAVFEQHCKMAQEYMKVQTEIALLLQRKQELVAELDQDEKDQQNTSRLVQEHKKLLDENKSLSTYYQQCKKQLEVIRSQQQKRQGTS

Row | SMILES | inhibition [1] | inhibition [4] | other results
1 | CNC(=O)c1ccc(-c2cnc3ccc(N4C[C@@H](C)O[C@@H](C)C4)nn23)cc1 | < 50% | – | –
2 | C[C@@H]1CN(c2ccc3ncc(-c4ccccc4)n3n2)C[C@H](C)O1 | < 50% | – | –
3 | Cc1n[nH]c2ccc(-c3cnc4ccc(N5C[C@H]6C[C@@H]5CO6)nn34)cc12 | > 50% | > 50% | GI50 [2]: 71 nM; GI50 [3]: 155 nM; Activity [5]: Active; inhibition [6]: > 50%
4 | Cc1n[nH]c2ccc(-c3cnc4ccc(N5C[C@@H](C)O[C@H](C)C5)nn34)cc12 | > 50% | > 50% | Activity [5]: Active; inhibition [6]: > 50%
5 | Cc1n[nH]c2ccc(-c3cnc4ccc(N5CC6CCC(C5)O6)nn34)cc12 | > 50% | > 50% | GI50 [2]: 33 nM; GI50 [3]: 131 nM; Activity [5]: Active; inhibition [6]: > 50%
6 | C[C@@H]1CN(c2ccc3ncc(-c4ccc(OC(F)(F)F)cc4)n3n2)C[C@H](C)O1 | < 50% | – | –
7 | C[C@@H]1CN(c2ccc3ncc(-c4ccc5c(cnn5C)c4)n3n2)C[C@H](C)O1 | < 50% | – | –
8 | C[C@@H]1CN(c2ccc3ncc(-c4ccc(F)cc4)n3n2)C[C@H](C)O1 | < 50% | – | –
9 | C[C@@H]1CN(c2ccc3ncc(-c4ccc(CC#N)cc4)n3n2)C[C@H](C)O1 | < 50% | – | –
10 | C[C@@H]1CN(c2ccc3ncc(-c4ccc(C(N)=O)cc4)n3n2)C[C@H](C)O1 | 74% | < 50% | –
11 | Cc1n[nH]c2ccc(-c3cnc4ccc(N5CCO[C@@H](C)C5)nn34)cc12 | 100% | > 50% | Activity [5]: inactive; inhibition [6]: > 50%; inhibition [7]: inactive
12 | C[C@@H]1CN(c2ccc3ncc(-c4ccncc4)n3n2)C[C@H](C)O1 | < 50% | – | –
13 | C[C@@H]1CN(c2ccc3ncc(-c4ccc(C(F)(F)F)cc4)n3n2)C[C@H](C)O1 | < 50% | – | –
14 | C[C@@H]1CN(c2ccc3ncc(-c4ccc5[nH]ncc5c4)n3n2)C[C@H](C)O1 | > 50% | > 50% | –
15 | C[C@@H]1CN(c2ccc3ncc(-c4ccc(Cl)cc4)n3n2)C[C@H](C)O1 | < 50% | – | –
16 | Cc1n[nH]c2ccc(-c3cnc4ccc(N5C[C@@H](C)O[C@@H](C)C5)nn34)cc12 | 100% | 95% | inhibition [8]: Active; GI50 [2]: 87 nM; GI50 [3]: 72 nM; inhibition [6]: > 50%
17 | C[C@@H]1CN(c2ccc3ncc(-c4cccc(S(C)(=O)=O)c4)n3n2)C[C@H](C)O1 | < 50% | – | –
18 | Cc1n[nH]c2ccc(-c3cnc4ccc(N5C[C@@H]6C[C@H]5CO6)nn34)cc12 | > 50% | > 50% | GI50 [2]: 45 nM; GI50 [3]: 101 nM; Activity [5]: Active; inhibition [6]: > 50%

Row | SMILES | inhibition [1] | inhibition [4] | other results
19 | Cc1n[nH]c2ccc(-c3cnc4cccnn34)cc12 | – | 26% | –
20 | C[C@@H]1CN(c2ccc3ncc(-c4cccc(C#N)c4)n3n2)C[C@H](C)O1 | < 50% | – | –
21 | C[C@@H]1CN(c2ccc3ncc(-c4ccc5cnn(C)c5c4)n3n2)C[C@H](C)O1 | > 50% | > 50% | –
22 | CCCn1/c(=N/C(=O)c2cccc(C(N)=O)c2)[nH]c2ccccc21 | – | – | GI50 [2]: 51000 nM; IC50 [9]: 187 nM; GI50 [3]: 8500 nM
23 | Cc1nc2ccc(N3C[C@@H](C)O[C@@H](C)C3)nn2c1-c1ccc2[nH]nc(C)c2c1 | < 50% | – | –
24 | C[C@@H]1CN(c2ccc3ncc(-c4ccc5cn[nH]c5c4)n3n2)C[C@H](C)O1 | > 50% | > 50% | –
25 | C[C@@H]1CN(c2ccc3ncc(-c4ccc(C#N)cc4)n3n2)C[C@H](C)O1 | < 50% | – | –
26 | CCc1n[nH]c2ccc(-c3cnc4ccc(N5C[C@@H](C)O[C@@H](C)C5)nn34)cc12 | 100% | > 50% | GI50 [2]: 30 nM; GI50 [3]: 94 nM; inhibition [6]: > 50%
27 | C[C@@H]1CN(c2ccc3ncc(-c4cccnc4)n3n2)C[C@H](C)O1 | < 50% | – | –
28 | C[C@@H]1CN(c2ccc3ncc(-c4ccc5c(c4)CC(=O)N5)n3n2)C[C@H](C)O1 | < 50% | – | –
29 | C[C@@H]1CN(c2ccc3ncc(-c4ccc(S(N)(=O)=O)cc4)n3n2)C[C@H](C)O1 | < 50% | – | –
30 | Cc1n[nH]c2ccc(-c3cnc4ccc(N5CCOC(C)(C)C5)nn34)cc12 | 100% | > 50% | GI50 [2]: 24 nM; GI50 [3]: 126 nM; Activity [5]: Active; inhibition [6]: > 50%
31 | COCCN1CCN(c2ccc3ncc(-c4ccc5[nH]nc(C)c5c4)n3n2)CC1 | > 50% | 46% | –
32 | C[C@@H]1CN(c2ccc3ncc(-c4cccc5[nH]ncc45)n3n2)C[C@H](C)O1 | < 50% | – | –
33 | Cc1n[nH]c2ccc(-c3cnc4ccc(N5CCOCC5)nn34)cc12 | > 50% | 91% | –
34 | Cc1n[nH]c2ccc(-c3cnc4ccc(N5CCO[C@H](C)C5)nn34)cc12 | > 50% | > 50% | Activity [5]: Active; inhibition [6]: > 50%; inhibition at 0.2 µM [7]: ~50%
35 | C[C@@H]1CN(c2ccc3ncc(-c4ccc(F)c(C#N)c4)n3n2)C[C@H](C)O1 | < 50% | – | –
